Assays:
Assay type in all cases: cell-based
Neuropeptide S receptor = target: T1, Neuropeptide S receptor (Homo sapiens, UniProt Q6W5P4); test: Antagonist activity at human Gq-coupled NPSR1b expressed in human U2OS cells assessed as inhibition in neuropeptide S-induced beta-arrestin 2 recruitment incubated for 30 mins followed by neuropeptide S addition and measured after 90 or 180 mins by pathhunter beta-arrestin assay
T1 sequence (Q6W5P4 whole entry): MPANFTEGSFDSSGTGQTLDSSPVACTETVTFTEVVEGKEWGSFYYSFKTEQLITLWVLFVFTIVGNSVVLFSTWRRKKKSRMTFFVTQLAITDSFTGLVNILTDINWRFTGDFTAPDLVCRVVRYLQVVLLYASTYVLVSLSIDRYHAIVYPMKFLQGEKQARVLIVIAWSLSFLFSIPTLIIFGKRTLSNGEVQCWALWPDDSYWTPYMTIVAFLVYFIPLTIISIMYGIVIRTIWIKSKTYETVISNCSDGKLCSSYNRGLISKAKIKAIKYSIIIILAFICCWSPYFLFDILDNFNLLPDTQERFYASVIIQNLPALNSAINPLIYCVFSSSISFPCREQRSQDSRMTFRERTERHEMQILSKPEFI
Method in brief: (§1)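 PathHunter beta-arrestin recruitment, antagonist mode, run at DiscoverX. Cells seeded and held at 37 °C, then preincubated with test sample for 30 min at 37 °C or room temperature (1% vehicle). Agonist then added at EC80 for 90 or 180 min. […] IC50 comes from concentration–response runs in the same format.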

[1] = target: C-C chemokine receptor type 8 (Homo sapiens, UniProt P51685); test: Antagonist activity at human CCR8 expressed in CHOK1 cells assessed as reduction in CCL1-induced beta-arrestin 2 recruitment incubated for 30 mins followed by CCL1 addition and measured after 90 or 180 mins by pathhunter beta-arrestin assay; method in brief: as §1
Sequence of C-C chemokine receptor type 8 (P51685 whole entry): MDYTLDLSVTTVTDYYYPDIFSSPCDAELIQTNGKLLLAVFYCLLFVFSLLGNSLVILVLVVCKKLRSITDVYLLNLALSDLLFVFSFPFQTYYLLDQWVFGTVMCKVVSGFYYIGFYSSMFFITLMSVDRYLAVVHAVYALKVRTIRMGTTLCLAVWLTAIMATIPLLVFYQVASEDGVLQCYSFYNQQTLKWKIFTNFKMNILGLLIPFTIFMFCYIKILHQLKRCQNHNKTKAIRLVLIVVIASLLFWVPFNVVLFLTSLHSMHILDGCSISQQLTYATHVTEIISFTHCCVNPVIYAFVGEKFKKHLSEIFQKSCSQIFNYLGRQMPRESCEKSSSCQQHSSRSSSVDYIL

[2] = target: T2, Prolactin-releasing peptide receptor (Homo sapiens, UniProt P49683); test: Antagonist activity at human Gq-coupled PRLHR expressed in CHOK1 cells assessed as inhibition in prolactin releasing peptide (1 to 31)-induced beta-arrestin 2 recruitment incubated for 30 mins followed by prolactin releasing peptide (1 to 31) addition and measured after 90 or 180 mins by pathhunter beta-arrestin assay; method in brief: as §1
T2 sequence (P49683 whole entry): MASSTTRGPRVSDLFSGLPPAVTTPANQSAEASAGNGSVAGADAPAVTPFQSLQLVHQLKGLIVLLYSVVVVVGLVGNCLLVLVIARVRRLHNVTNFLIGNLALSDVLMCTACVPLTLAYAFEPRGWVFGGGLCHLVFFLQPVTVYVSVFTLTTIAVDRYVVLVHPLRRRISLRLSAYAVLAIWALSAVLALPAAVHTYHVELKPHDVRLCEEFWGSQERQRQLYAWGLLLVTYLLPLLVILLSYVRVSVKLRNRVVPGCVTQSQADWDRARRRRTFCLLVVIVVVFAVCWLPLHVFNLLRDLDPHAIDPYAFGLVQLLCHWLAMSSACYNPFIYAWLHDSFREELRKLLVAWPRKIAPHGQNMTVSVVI

CC[C@]12C=C(C(=O)OC)n3c(c(CCNC(=O)c4ccc(Br)cc4)c4ccccc43)[C@H]1N(C#N)CCC2
IC50 (Neuropeptide S receptor): 5.77 µM
IC50 [1]: 5.2 µM
IC50 [2]: 2.43 µM
